Laboratory results from ChEMBL document CHEMBL4014344, “Discovery of the Soluble Guanylate Cyclase Stimulator Vericiguat (BAY 1021189) for the Treatment of Chronic Heart Failure” (J Med Chem, 2017).
pIC50: −log10 of the molar value. The source made the active and inactive calls. The calls are words filed in the database; no cut-off is given here.

Assays:
Saphenous artery [1] = experiment: Inhibition of phenylephrine-induced contractions in Chinchilla rabbit saphenous artery rings administered at the beginning of the last resting period of 28 mins; assay type: functional; details: Oryctolagus cuniculus
Rattus norvegicus [2] = experiment: Antihypertensive activity in L-NAME-treated renin transgenic rat co-expressing RenTG(mRRen2)27 assessed as reduction in heart hypertrophy in right ventricle administered qd via oral gavage up to 21 days relative to control; assay type: functional
How it was run: (§1)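 Renin transgenic RenTG(mRRen2)27 male rats, 8 weeks old, on L-NAME drinking water (50 mg/L). Dosed by gavage qd with placebo (n = 20) or 3 or 10 mg/kg/day (n = 15 each). At day 22 animals were anesthetized and sacrificed, and left and right ventricles were dissected and weighed for hypertrophy. Unpaired t test versus placebo.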

[3] = Volume of distribution at steady state in iv dosed Beagle dog after 24 hrs by LC-MS analysis; assay type: ADME, organism-based, Canis lupus familiaris; details: in vivo, read-out: Vdss
How it was run: (§2)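 Male Wistar rats and female beagle dogs. iv in plasma/DMSO (rat) or H2O/PEG 400/EtOH (dog). Oral gavage in H2O/PEG 400/EtOH for both. Rats jugular-catheterised ≥1 d before dosing. Usually >10 blood samples, at least two after 24 h. Plasma quantified by LC-MS with internal standard. CL, t1/2, Vss and F calculated from plasma curves. Blood clearance via blood/plasma ratio (20 min blood incubation).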

[4] = Drug metabolism in human hepatocytes assessed as CYP-mediated (2S,3S,4S,5R,6R)-6-(6-amino-2-(5-fluoro-1-(2-fluorobenzyl)-1H-pyrazolo[3,4-b]pyridin-3-yl)-5-(methoxycarbonylamino)pyrimidin-4-ylamino)-3,4,5-trihydroxytetrahydro-2H-pyran-2-carboxylic acid metabolite formation; assay type: ADME, cell-based
[5] = Clearance in iv dosed Beagle dog blood after 24 hrs by LC-MS analysis; assay type: ADME, organism-based, Canis lupus familiaris; details: whole blood; how it was run: as §2
Rattus norvegicus [6] = experiment: Antihypertensive activity in L-NAME-treated renin transgenic rat co-expressing RenTG(mRRen2)27 assessed as reduction in systolic blood pressure increase at 3 to 10 mg/kg, administered qd via oral gavage up to 21 days; assay type: functional, organism-based
How it was run: (§3)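 Male RenTG(mRRen2)27 rats, 8 weeks old, given L-NAME in drinking water (50 mg/L) throughout. Randomised to placebo (2 mL/kg qd, n = 20) or 3 and 10 mg/kg/day po by gavage qd (n = 15 per group). Tail-cuff blood pressure on day 0, 7, 14 and 21. Plasma taken at day 22 end. Unpaired t test, mean ± SEM.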

Rattus norvegicus [7] = experiment: Antihypertensive activity in L-NAME-treated renin transgenic rat co-expressing RenTG(mRRen2)27 assessed as reduction in Kim-1 expression at 3 to 10 mg/kg administered qd via oral gavage up to 21 days; assay type: functional, organism-based; how it was run: as §3
[8] = Inhibition of phenylephrine-induced contractions in dog femoral vein after 15 to 20 mins post phenylephrine-induced contraction; assay type: functional, tissue-based, Canis lupus familiaris
Homo sapiens = organism: Homo sapiens; experiment: Stimulation of sGC (unknown origin) using alpha-[32P]-GTP as substrate assessed as increase in [32P]-cGMP formation at 100 uM in presence of sGC inhibitor ODQ
How it was run: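 Purified recombinant sGC (0.2 μg/mL) assayed by [32P]-cGMP formation from α-[32P]-GTP, with 200 μM GTP, 3 mM Mn2+/Mg2+ and 1 mM cGMP. Substrate turnover kept <10%. DMSO ≤1% (v/v). ODQ present. Activity expressed as x-fold over basal. Duplicates, repeated five times.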

Rattus norvegicus [9] = experiment: Effect on mortality in L-NAME-treated renin transgenic rat co-expressing RenTG(mRRen2)27 assessed as increase in survival rate administered qd via oral gavage up to 21 days; assay type: functional
How it was run: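 L-NAME (50 mg/L, drinking water) treated male RenTG(mRRen2)27 rats aged 8 weeks. Placebo (n = 20) or 3 or 10 mg/kg/day by oral gavage qd (n = 15/group). Survival checked on days 1, 8, 15 and at study end (day 22).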

Cytochrome P450 2C9 = Cytochrome P450 2C9 (Homo sapiens, UniProt P11712); experiment: Inhibition of human liver microsomes CYP2C9 using diclofenac as substrate; assay type: ADME
Cytochrome P450 2B6 = target: T1, Cytochrome P450 2B6 (Homo sapiens, UniProt P20813); experiment: Inhibition of human liver microsomes CYP2B6 using bupropion as substrate; assay type: ADME
T1 sequence (P20813 whole entry): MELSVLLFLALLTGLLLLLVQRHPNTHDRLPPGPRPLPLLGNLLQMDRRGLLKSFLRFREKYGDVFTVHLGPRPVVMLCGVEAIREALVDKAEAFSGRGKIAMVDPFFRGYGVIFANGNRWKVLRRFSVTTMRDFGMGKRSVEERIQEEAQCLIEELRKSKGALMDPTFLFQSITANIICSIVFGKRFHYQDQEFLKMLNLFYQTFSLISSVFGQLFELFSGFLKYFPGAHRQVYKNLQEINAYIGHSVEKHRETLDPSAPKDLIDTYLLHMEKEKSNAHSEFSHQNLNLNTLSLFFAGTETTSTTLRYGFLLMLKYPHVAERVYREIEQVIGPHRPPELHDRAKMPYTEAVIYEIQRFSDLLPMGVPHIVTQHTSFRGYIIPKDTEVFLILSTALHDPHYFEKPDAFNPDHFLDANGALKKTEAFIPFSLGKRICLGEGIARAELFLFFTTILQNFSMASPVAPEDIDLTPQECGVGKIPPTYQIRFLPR

Rattus norvegicus [10] = experiment: Antihypertensive activity in L-NAME-treated renin transgenic rat co-expressing RenTG(mRRen2)27 assessed as reduction in heart hypertrophy in left ventricle administered qd via oral gavage up to 21 days; assay type: functional; how it was run: as §1
Saphenous artery [11] = experiment: Vasorelaxant activity in normal Chinchilla rabbit saphenous artery ring administered at the beginning of the last resting period of 28 mins; assay type: functional; details: Oryctolagus cuniculus
Cytochrome P450 3A4 = Cytochrome P450 3A4 (Homo sapiens, UniProt P08684); experiment: Inhibition of human liver microsomes CYP3A4 using testosterone as substrate; assay type: ADME
Cytochrome P450 2C19 = Cytochrome P450 2C19 (Homo sapiens, UniProt P33261); experiment: Inhibition of human liver microsomes CYP2C19 using S-mephenytoin as substrate; assay type: ADME
Heart = experiment: Cardiotoxicity in Wistar rat assessed as effect on heart rate administered for 20 mins; assay type: toxicity, tissue-based
How it was run: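 Male Wistar rats (200−250 g) anesthetized with Narcoren 100 mg/kg ip. Excised heart Langendorff-perfused at constant flow 10 mL/min with Krebs−Henseleit buffer gassed with 95% O2/5% CO2. Values expressed as relative change from baseline before compound application.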

Chain of Cytochrome P450 3A4 (P08684 whole entry): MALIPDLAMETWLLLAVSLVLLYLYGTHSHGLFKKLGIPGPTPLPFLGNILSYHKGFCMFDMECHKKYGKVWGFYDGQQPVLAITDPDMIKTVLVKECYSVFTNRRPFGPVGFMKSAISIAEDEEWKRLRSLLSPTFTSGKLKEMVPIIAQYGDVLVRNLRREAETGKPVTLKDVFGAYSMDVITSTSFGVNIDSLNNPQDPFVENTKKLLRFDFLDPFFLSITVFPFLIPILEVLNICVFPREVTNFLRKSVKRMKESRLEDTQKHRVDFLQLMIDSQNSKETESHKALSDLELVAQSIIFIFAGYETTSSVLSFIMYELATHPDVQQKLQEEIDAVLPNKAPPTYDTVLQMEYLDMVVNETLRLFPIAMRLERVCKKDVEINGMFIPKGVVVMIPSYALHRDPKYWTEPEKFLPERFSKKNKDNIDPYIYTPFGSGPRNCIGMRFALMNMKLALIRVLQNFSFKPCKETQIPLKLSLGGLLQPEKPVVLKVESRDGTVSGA
Chain of Cytochrome P450 2C9 (P11712 whole entry): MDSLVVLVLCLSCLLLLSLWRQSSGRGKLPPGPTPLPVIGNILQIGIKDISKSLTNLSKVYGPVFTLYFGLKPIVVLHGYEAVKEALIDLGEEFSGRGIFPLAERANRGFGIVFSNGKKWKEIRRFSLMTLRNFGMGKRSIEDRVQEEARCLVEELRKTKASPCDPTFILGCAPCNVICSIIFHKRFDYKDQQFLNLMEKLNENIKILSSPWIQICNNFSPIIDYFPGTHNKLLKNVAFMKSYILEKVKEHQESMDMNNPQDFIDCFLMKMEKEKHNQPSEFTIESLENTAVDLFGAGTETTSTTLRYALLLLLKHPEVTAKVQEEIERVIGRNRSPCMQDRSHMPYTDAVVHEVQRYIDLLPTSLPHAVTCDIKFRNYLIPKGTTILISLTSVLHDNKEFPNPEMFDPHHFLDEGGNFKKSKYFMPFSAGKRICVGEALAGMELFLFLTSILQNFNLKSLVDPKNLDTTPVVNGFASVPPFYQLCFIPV
Chain of Cytochrome P450 2C19 (P33261 whole entry): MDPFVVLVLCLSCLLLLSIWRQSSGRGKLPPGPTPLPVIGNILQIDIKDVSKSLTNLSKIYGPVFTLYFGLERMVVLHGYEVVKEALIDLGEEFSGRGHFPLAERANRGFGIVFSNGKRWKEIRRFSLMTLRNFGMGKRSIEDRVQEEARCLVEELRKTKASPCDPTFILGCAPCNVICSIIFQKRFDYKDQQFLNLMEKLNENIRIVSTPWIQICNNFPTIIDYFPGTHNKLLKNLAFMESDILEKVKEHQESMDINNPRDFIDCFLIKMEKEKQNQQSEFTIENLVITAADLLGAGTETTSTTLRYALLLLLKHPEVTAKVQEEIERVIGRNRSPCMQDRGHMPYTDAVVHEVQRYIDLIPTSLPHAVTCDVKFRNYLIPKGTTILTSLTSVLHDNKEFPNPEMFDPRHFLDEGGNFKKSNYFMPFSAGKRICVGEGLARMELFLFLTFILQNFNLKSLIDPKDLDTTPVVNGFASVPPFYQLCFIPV

In the case of `COC(=O)Nc1c(N)nc(-c2nn(Cc3ccccc3F)c3ncc(F)cc23)nc1N` [VERICIGUAT], the pIC50 (Saphenous artery [1]) was 6.10, the Activity (Rattus norvegicus [2]) was “Dose-dependent effect” and the Vd [3] was 1.4 L/kg. The Drug metabolism [4] was “Metabolite_Detected”, the clearance [5] was 3.33 mL/min/kg and the Activity (Rattus norvegicus [6]) was “Active”. For the same compound, the Activity (Rattus norvegicus [7]) was “Active”, the pIC50 [8] was 5.51 and the Activity (Homo sapiens) was “inactive”. For the same compound, the Activity (Rattus norvegicus [9]) was “Dose-dependent effect”, the pIC50 (Cytochrome P450 2C9) was under 4.30 and the pIC50 (Cytochrome P450 2B6) was under 4.30. The Activity (Rattus norvegicus [10]) was “Dose-dependent effect”, the pIC50 (Saphenous artery [11]) was 8.25 and the pIC50 (Cytochrome P450 3A4) was under 4.30. For the same compound, the pIC50 (Cytochrome P450 2C19) was under 4.30 and the Activity (Heart) was “Non-Toxic”.
